Results gathered from unrelated publications.
FLT3: Receptor-type tyrosine-protein kinase FLT3 (FLT3, Homo sapiens, UniProt P36888)
FLT3 D835H: Receptor-type tyrosine-protein kinase FLT3 (FLT3, Homo sapiens, UniProt P36888, D835H)
FLT3 K663Q: Receptor-type tyrosine-protein kinase FLT3 (FLT3, Homo sapiens, UniProt P36888, K663Q)
FLT3 N841I: Receptor-type tyrosine-protein kinase FLT3 (FLT3, Homo sapiens, UniProt P36888, N841I)

The remaining activity of Cc1ccc(C(=O)Nc2ccc(CN3CCN(C)CC3)c(C(F)(F)F)c2)cc1C#Cc1cnc2cccnn12 is reported as 58% (FLT3; enzyme activity, inhibitor; 23.5 nM).
For CC1=C(C#N)[C@@H](c2ccc3[nH]nc(C)c3c2)C(C#N)=C(c2ccc(Cl)cc2)N1, the remaining binding was 100% (FLT3 D835H; cell-free assay, competition with immobilised ligand; 1 µM).
Cc1ccc(C(=O)NCc2ccsc2)cc1C#Cc1cn(C(C)C)c2ncnc(N)c12 gave an activity vs control of 80% (FLT3; enzyme activity, inhibitor; 1 µM).
Cc1c[nH]c2nccc(Oc3c(F)cc(Nc4cc(Cl)nc(N)n4)cc3F)c12 gave a remaining binding of 100% (FLT3 D835H; cell-free assay, competition with immobilised ligand; 0.1 µM).
With CCN(CC)CCNC(=O)c1c(C)[nH]c(/C=C2\C(=O)Nc3ccc(F)cc32)c1C the remaining activity was 1% (FLT3; enzyme activity, inhibitor; 1 µM).
The remaining activity of CCCOc1ccc(OC)c(F)c1C(=O)c1ccc(C(=O)N[C@@H]2CNC[C@H]2NC(=O)c2ccc3[nH]ncc3c2)cc1 is reported as 12% (Receptor-type tyrosine-protein kinase FLT3 (FLT3, Homo sapiens, UniProt P36888, D835Y); enzyme activity, inhibitor; 10 µM).
The activity vs control of Cc1cnc(-c2ccc(-c3ccc(NC(=O)Nc4c(F)cc(F)cc4F)cc3F)c3c2C(=O)NC3)[nH]1 is reported as 6.2% (Receptor-type tyrosine-protein kinase FLT3 (FLT3, Homo sapiens, UniProt P36888, ITD); enzyme activity, inhibitor; 0.1 µM, 90 min).
N[C@@H]1CCN(c2nccc(-c3cnn4ncccc34)n2)C1 gave a remaining binding of 100% (FLT3 K663Q; binding; 1 µM).
The remaining signal of COc1cc2ncnc(Nc3ccc(F)c(Cl)c3)c2cc1OCCCN1CCOCC1 is reported as 56.5% (FLT3; cell-free assay; 0.5 µM).
With C[C@H]1CCN(c2nccc(-c3cnn4ncccc34)n2)C1 the remaining binding was 100% (FLT3 N841I; binding; 1 µM).
CNCc1ccccc1-c1csc([C@@H](C)Nc2nc(C)nc3cc(OC)c(OC)cc23)c1 has a remaining binding of 88% (Receptor-type tyrosine-protein kinase FLT3, autoinhibited (FLT3, Homo sapiens, UniProt P36888); cell-free assay, competition with immobilised ligand; 1 µM).
For CC(C)(C)c1nc2c(s1)c1nc(N)ncc1c1ccc(NS(=O)(=O)c3c(F)cccc3F)c(F)c12, the remaining activity was 104% (FLT3; enzyme activity, inhibitor, radiometric; 1 µM).
For Nc1ncnc2occ(-c3ccc(NC(=O)Nc4cc(C(F)(F)F)ccc4F)cc3)c12, the remaining signal was 0% (Receptor-type tyrosine-protein kinase FLT3 (FLT3, Homo sapiens, UniProt P36888, D835V); cell-free assay, inhibitor; 20 µM).
O=[N+]([O-])c1cccc2[nH]c(CNc3nc(N4CCOCC4)nc4c3ncn4-c3ccsc3)nc12 has a binding vs control of 5.2% (FLT3 K663Q; binding, competition with immobilised ligand; 10 µM).
CC(C)CC(=O)N1CCc2nc(-c3ccc(Br)cc3)nc(N(C)Cc3ccccc3)c2C1 gave a remaining binding of 100% (FLT3 N841I; cell-free assay, competition with immobilised ligand; 0.1 µM).
Cc1cc(NC(=O)c2cccc3cc(-c4cccc5[nH]nc(N)c45)ccc23)ccc1F has an activity vs control of 109% (FLT3; enzyme activity, inhibitor; 0.1 µM).
The remaining binding of COc1cc(-c2cn(C3CCc4c(F)cccc4N(CC(F)(F)F)C3=O)nn2)ccc1-n1cnc(C)c1 (stereo not shown) is reported as 99% (FLT3 N841I; cell-free assay, competition with immobilised ligand; 1 µM).
With Cc1sc(C(=O)NC2COC2)cc1-n1cc(NC(=O)Nc2c(F)cccc2Cl)cn1 the remaining activity was 69.1% (FLT3; enzyme activity, inhibitor; 10 µM).
The remaining signal of COc1cc2c(Nc3ccc(Br)cc3F)ncnc2cc1OCC1CCN(C)CC1 is reported as 43.7% (FLT3; cell-free assay; 0.5 µM).
With CS(=O)(=O)N1CCCC(NC(=O)[C@H](CCC2CCCCC2)NC(=O)c2ccc(CNc3ncnc4c3nnn4-c3ccccc3)cc2)C1 (stereo partly shown) the remaining binding was 100% (Receptor-type tyrosine-protein kinase FLT3 (FLT3, Homo sapiens, UniProt P36888, F691L/ITD); cell-free assay, competition with immobilised ligand; 0.1 µM).
For O=C1NC(=O)c2cc(Nc3ccc(F)cc3)c(Nc3ccc(F)cc3)cc21, the remaining signal was 91.5% (FLT3; cell-free assay; 0.5 µM).
O=C(Nc1cccnn1)N1CC(C/C=C/c2cncc(Oc3ccc(C(F)(F)F)cn3)n2)C1 gave a remaining binding of 100% (FLT3; cell-free assay, competition with immobilised ligand; 1 µM).
